Assay outcomes as filed in PubChem BioAssay.
An excerpt weighted towards active compounds, which were near 2.1% of everything screened.
Wee1 degr inh: blocks degradation of human Wee1 kinase. HeLa Luc-Wee1K328M stability, luciferase luminescence; 100% = proteasome inhibitor MG132 effect. reporter increase, % at 5 µM. hit rate 1.2% among 220,000. AID 1321;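 active = activation above the mean of all tested compounds plus 3 SD, set per screening run, cut at about 8.8% in these data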;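 note: cells exposed to compound for 20 h before luminescence read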
Target sequence (P30291 whole entry K328M): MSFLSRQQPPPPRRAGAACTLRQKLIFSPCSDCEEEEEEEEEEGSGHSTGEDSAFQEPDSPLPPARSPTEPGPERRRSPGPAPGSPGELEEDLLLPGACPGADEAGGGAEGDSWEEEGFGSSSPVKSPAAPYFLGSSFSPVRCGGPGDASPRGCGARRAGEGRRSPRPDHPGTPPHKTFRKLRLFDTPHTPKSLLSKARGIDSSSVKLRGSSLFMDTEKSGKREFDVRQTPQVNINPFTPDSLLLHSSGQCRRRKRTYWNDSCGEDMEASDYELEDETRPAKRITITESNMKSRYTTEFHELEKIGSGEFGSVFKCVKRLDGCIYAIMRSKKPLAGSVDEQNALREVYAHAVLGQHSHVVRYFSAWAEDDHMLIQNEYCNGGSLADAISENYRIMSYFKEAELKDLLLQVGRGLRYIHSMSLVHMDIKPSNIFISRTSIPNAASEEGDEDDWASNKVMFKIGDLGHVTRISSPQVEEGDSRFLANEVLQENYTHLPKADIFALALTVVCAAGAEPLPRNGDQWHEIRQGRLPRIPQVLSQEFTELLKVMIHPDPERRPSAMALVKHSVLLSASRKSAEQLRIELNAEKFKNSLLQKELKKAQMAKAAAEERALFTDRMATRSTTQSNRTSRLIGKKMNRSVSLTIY
TNF necrop inh: blocks TNF-alpha induced death of Jurkat FADD-/- cells | Jurkat FADD-/- TNF necroptosis rescue, ATP luminescence, 24 h; 0 = TNF only, 100 = no-TNF cells | activation (protection from cell death), % at 10 µM | hit rate 0.068% among 220,000;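 active = activation, meaning protection from cell death, of at least 50% relative to plate controls; inactive = activation below 50%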;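 note: necroptosis triggered by 40 ng/mL TNF-alpha added together with compound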
RBBP9 inh: blocks human serine hydrolase RBBP9; recombinant RBBP9, FP-Rh probe fluorescence polarization; O75884; inhibition, % at 7.94 µM; hit rate 0.2% among 220,000;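 active = inhibition above the campaign mean of all tested compounds plus 3 SD, cut at about 14% in these data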
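Test system: recombinant human RBBP9. Quantity: 2.5 µM RBBP9 dispensing solution, before mixing. Detection: FP readout at 525/598 nm. Reagent: Serine-hydrolase probe FP-Rh, 375 nM pre-mixing. Measure: % inhibition. Control set: DMSO-treated enzyme wells and wells lacking RBBP9. Buffer or medium: Tris-NaCl-Pluronic buffer, pH 8.0. Times: preincubation 30 min plus labeling 45 min at 25 °C.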
zVAD death inh: blocks zVAD induced death of L929 cells | viability rescue, % at 10 µM | hit rate 0.38% among 220,000 | L929 zVAD necroptosis rescue, ATP luminescence, 24 h; with zVAD 60 µM;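 active = activation, scaled between plate controls, above about 75%, limit read from the data; inactive = activation under that limit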
Pf gametocyte: kills late stage P. falciparum gametocytes | P. falciparum stage V gametocytes, ATP luminescence, 24 h | inhibition, % at 10.9 µM | hit rate 0.065% among 150,000 | AID 743093;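 active = inhibition above the mean plus 3 SD of compounds within the control limits, set per campaign, cut at about 38% in these data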
m-calpain inh: blocks pig calpain II enzyme activity | hit rate 0.37% among 220,000 | AID 1236 | inhibition, % at 16 µM | purified calpain II, fluorogenic peptide substrate, 30 min;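 active = inhibition above about 50%, limit read from the data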
Wee1 stab conf: human Wee1 degradation inhibition, confirmation; shares compounds with Wee1 degr inh; activation, % at 5 µM; HeLa Luc-Wee1K328M degradation, luminescence; vehicle 0%, proteasome-blocked wells 100%; hit rate 4% among 1,100; in the data active = activation above about 8.9%
Each line names hits and unclear results; the compound was inactive in the other large screens (follow-up assays come after a bar, where shown).

Cc1cc(C(=O)NC2=NCCS2)cs1	none (no result: Pf gametocyte)
COC(=O)C(Nc1ccccc1Cl)(c1cc(C)c(O)c(C)c1)C(F)(F)F (stereo not drawn)	m-calpain inh 52 (no result: Pf gametocyte)
O=C1C=C(Nc2ccc(O)cc2)C(=O)c2ccccc21	m-calpain inh 58
Cc1cccc2cc3c(N)c(C(=O)N4CCOCC4)sc3nc12	Wee1 degr inh 14 (no result: Pf gametocyte) | Wee1 stab conf inactive
COc1ccc(-c2cc(=NC(CC(C)C)C(=O)O)c3cc(C)ccc3o2)cc1 (stereo not drawn)	Wee1 degr inh 11.8 | Wee1 stab conf inactive
Oc1ccccc1-c1nc(/C=C/c2ccccc2)nn1-c1ccccc1	Wee1 degr inh 9.6
CC(C)C1CC(c2csc(N)n2)CCO1 (stereo not drawn)	Wee1 degr inh 13 (no result: Pf gametocyte) | Wee1 stab conf inactive
Cc1ccc(CC(=O)O/N=C(\N)Cc2ccc([N+](=O)[O-])cc2)cc1	none
O=C(Nc1ccccc1F)C(=O)Nc1cccc2ccccc12	none (no result: Wee1 degr inh, TNF necrop inh, RBBP9 inh, zVAD death inh, m-calpain inh)
Nc1cc(=O)[nH]c(SCC(=O)Nc2ccc3c(c2)CCC3)n1	Wee1 degr inh 9.6
CCN(CC(O)Cn1c2ccccc2c2ccccc21)S(=O)(=O)c1ccc(F)cc1 (stereo not drawn)	m-calpain inh 69
CC(C)(C)[C@@H]1COC(=O)[C@H](Cc2ccc(F)cc2)C/C=C\C[C@@H](CC(=O)NCCO)C(=O)N1	none (no result: Wee1 degr inh, TNF necrop inh, RBBP9 inh, zVAD death inh, m-calpain inh)
O=C(CNC(=O)c1ccc(Oc2ccccc2)cc1)OC1CCCCC1=O (stereo not drawn)	none
CCN1CCN(Cc2ccc(NC(=O)c3cc(NC(=O)c4nccnc4N)cc(OC)c3)cc2C(F)(F)F)CC1	none (no result: Wee1 degr inh, RBBP9 inh)
CNC(=O)C(=O)NCCc1ccc(Cl)cc1	Wee1 degr inh 20.4 | Wee1 stab conf inactive
O=C(/C=N\O)NCCCNCc1ccccc1	Wee1 degr inh 16 (no result: Pf gametocyte) | Wee1 stab conf inactive
COc1ccc(C2CC(c3ccc(C)o3)=NN2C(C)=O)cc1 (stereo not drawn)	Wee1 degr inh 12 | Wee1 stab conf inactive
COc1cc2cc(CN(CCCN3CCOCC3)C(=O)Nc3ccccc3F)c(=O)[nH]c2cc1OC	Wee1 degr inh 9.2
O=C(NCCCn1ccnc1)/C(=C\c1cccnc1)NC(=O)c1ccco1	none
Cn1c(NC(=O)Cc2cccc3ccccc23)cc(=O)n(C)c1=O	Wee1 degr inh 13.1 (no result: Pf gametocyte) | Wee1 stab conf inactive
COc1ccc(CCNC(=O)COC(=O)CCC(=O)c2ccc(F)cc2)cc1	Wee1 degr inh 11
O=C(CSc1nnc(-c2ccncc2)n1CCc1ccccc1)N1CCCC1	Wee1 degr inh 11.9 (no result: Pf gametocyte) | Wee1 stab conf inactive
OCc1ccccc1OCCOc1ccc(Cl)c2cccnc12	none (no result: Pf gametocyte)
O=C1OCC(CO)(CO)N=C1NNc1ccc(Cl)c(Cl)c1	none (no result: Pf gametocyte)
CC(=O)c1ccc(NC(=S)NCCc2ccc(S(N)(=O)=O)cc2)cc1	Wee1 degr inh 27.3 (no result: Pf gametocyte) | Wee1 stab conf inactive
O=C(Nc1nc2c(s1)CCCC2)c1cc2n(n1)C(C(F)(F)F)CC(C1CC1)N2 (stereo not drawn)	Wee1 degr inh 15 (no result: Pf gametocyte) | Wee1 stab conf inactive
O=[N+]([O-])c1ccc(O)c(C=Nc2ccc3c(c2)OCO3)c1	none
O=C(CS(=O)(=O)c1cn(Cc2ccc(Cl)cc2)c2ccccc12)N1CCCC1	none (no result: Pf gametocyte)
COC(=O)c1cc(NC(=O)c2cc(-c3ccc(OC)cc3)oc2C(F)(F)F)ccc1N1CCOCC1	Wee1 degr inh 12 | Wee1 stab conf inactive
CC(C)CC(=O)Nc1nnc(SCC(=O)Nc2ccc(F)cc2)s1	m-calpain inh 54
Cc1nc(NC(=O)c2ccc(Br)s2)sc1C(=O)N(C)C	Wee1 degr inh 10.7
CCOc1ccc(NC(=O)C(Cc2ccccc2)NC(=O)C2CCCCC2)cc1 (stereo not drawn)	none (no result: zVAD death inh)
O=Cc1cc2ccccc2nc1SCc1ccc(Cl)cc1	none
Cc1ccc(NC(=O)c2cc3c(s2)CCCC3)cc1	Wee1 degr inh 16.1 | Wee1 stab conf inactive
O=C(COC(=O)Cc1ccccc1F)Nc1cccc(F)c1	none
Cc1ccc(NC(=O)COC(=O)Cc2csc(-c3cccc(F)c3)n2)cc1C	none (no result: Pf gametocyte)
O=S(=O)(c1ccc(Cl)cc1Cl)n1ccc2cccnc21	Wee1 degr inh 12.5 | Wee1 stab conf inactive
Cc1ccc(C)c(NC(=O)CSc2nc(N)c(NC(=O)c3cccs3)c(=O)[nH]2)c1	none (no result: zVAD death inh, Pf gametocyte)
